Screening results as filed in PubChem BioAssay.
This is a sample that favours compounds with a hit; in the whole collection about 2.5% have one here.
NR2E3 ag-1 = agonists of human NR2E3 nuclear receptor; CHO-S Gal4-NCOR/VP16-NR2E3 two-hybrid, luciferase; 0.35% of 360,000 active; inhibition of corepressor binding, % at 3.98 µM; Q9Y5X4; AID 602229;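 active = inhibition above the mean of all tested compounds plus 3 SD, cut at about 70% in these data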;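 also: higher means lower luciferase signal from less NR2E3 corepressor binding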
Target sequence (Q9Y5X4 whole entry, looked up, the tested form may be a part): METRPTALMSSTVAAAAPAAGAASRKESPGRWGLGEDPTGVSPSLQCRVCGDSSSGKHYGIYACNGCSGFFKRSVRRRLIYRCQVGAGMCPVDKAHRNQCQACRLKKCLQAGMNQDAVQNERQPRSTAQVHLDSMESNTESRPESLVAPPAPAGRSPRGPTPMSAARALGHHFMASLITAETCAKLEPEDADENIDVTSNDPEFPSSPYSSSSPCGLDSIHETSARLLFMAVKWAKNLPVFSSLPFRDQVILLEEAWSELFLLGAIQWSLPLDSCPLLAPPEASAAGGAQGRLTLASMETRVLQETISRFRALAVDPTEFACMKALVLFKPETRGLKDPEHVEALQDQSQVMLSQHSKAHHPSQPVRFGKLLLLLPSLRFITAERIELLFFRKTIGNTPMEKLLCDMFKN
GalR3 antag = blocks the human galanin receptor 3; O60755; HEK293 GalR3-CNG cAMP membrane potential fluorescence; galR3 body fused to GalR1 C-terminus; inhibition, % at 3 µM; 0.44% of 360,000 active; AID 651719;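 active = inhibition above the screen-wide average plus 3 SD, cut at about 13% in these data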;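 also: forskolin and galanin both at EC90 stimulate the cells; cAMP rise reported by CNG channel membrane potential dye signal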
NadD inh = inhibitors of Staphylococcus aureus NadD; purified NadD enzyme, colorimetric absorbance read-out; inhibition, % at 20 µM; 0.78% of 360,000 active; in the data active = inhibition above about 26%
MsrA inhibitor = inhibits bovine methionine sulfoxide reductase A; purified bovine MsrA, absorbance read-out; inhibition, % at 15.5 µM; 0.75% of 360,000 active; AID 651718; in the data active = inhibition above about 4.5%
bovine MsrA act = activates bovine MsrA enzyme | AID 602163 | activation, % at 10.6 µM | 0.3% of 360,000 active | purified bovine MsrA, absorbance read-out; in the data active = activation above about 7.5%
NR2E3 ag-2 = activates human photoreceptor nuclear receptor NR2E3. Q9Y5X4. GST-NR2E3/biotin-RetCOR TR-FRET, 1536-well. inhibition of corepressor binding, % at 4.78 µM. 0.12% of 320,000 active. AID 2300;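 active = percent inhibition above the cutoff of mean plus 3 SD of all tested compounds, set per screening campaign, cut at about 20% in these data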
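Material – GST-tagged NR2E3 plus biotinylated RetCOR corepressor · Quantity – NR2E3 fusion 1.35 nM · Times – 5 h incubation at 4 °C · Medium – pH 7.5 Tris-based buffer · Technique – TR-FRET, Eu(K)-anti-GST donor, streptavidin-D2 acceptor, ex 340, em 617/671 nm · Benchmarks – high control biotin, low control 0.6% DMSO · Format – 1536-well plates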
NR2E3 ag confirm = NR2E3 agonism confirmed in two-hybrid assay; inhibition, % at 3.98 µM; 51% of 2,300 active; CHO-S mammalian two-hybrid NR2E3-NCOR, luciferase luminescence; shares compounds with NR2E3 ag-1;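 active = average inhibition above a cutoff equal to the mean inhibition of all tested compounds plus one SD, cut at about 70% in these data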
VP16 counter = reduces GAL4-VP16 reporter signal in NR2E3 counterscreen; AID 624379; CHO-S GAL4-VP16 luciferase reporter, luminescence; 29% of 2,300 active; inhibition, % at 3.98 µM; shares compounds with NR2E3 ag-1;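 active = mean inhibition above a cutoff equal to the average over all tested compounds plus one standard deviation, cut at about 70% in these data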;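 also: luciferase from a UAS reporter driven by GAL4-VP16 transactivation; higher means less reporter light so more repression of VP16 activity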
Numbers stand for hits; n = inactive; x = no result given.

SMILES | NR2E3 ag-1 | GalR3 antag | NadD inh | MsrA inhibitor | bovine MsrA act | NR2E3 ag-2 | NR2E3 ag confirm | VP16 counter
CCOc1ccc(/C=N/Nc2ccccn2)cc1OC | n | n | n | n | n | n | x | x
COC(CNC(=O)CSCc1nc(-c2ccc(SC)cc2)oc1C)OC | n | n | n | n | n | n | 78 | n
CCCOc1ccc(Cn2cnc3ccccc32)cc1 | n | n | n | n | n | n | 78 | n
CC1(C)CC(NC(=O)c2cccc(S(=O)(=O)Nc3cccc(Cl)c3)c2)CC(C)(C)N1 | n | n | n | n | n | n | x | x
COc1cccc(C(=O)N2CCN(C(=O)c3cccc4ccccc34)CC2)c1OC | n | n | n | n | n | n | x | x
Cc1ccc(NC(=O)O/N=C/c2c(C)nn(C(C)(C)C)c2C)cc1Cl | 100 | n | n | n | n | n | 83 | 96
CC(C)(C)c1ccc(C(=O)O/N=C(\N)c2ccccc2)cc1 | 81 | n | n | n | n | n | 78 | 74
Cn1nnnc1Sc1ncnc2scc(-c3cccc(F)c3)c12 | n | n | n | n | n | n | n | n
CSc1ccc(CN2C(=O)C(F)(F)Oc3c(C(C)=O)cccc32)cc1 | n | x | n | x | n | x | n | n
Clc1ccc(-c2noc(CSc3nnc(-c4ccncc4)n3-c3ccccc3)n2)cc1 | n | n | n | n | n | n | n | n
CCCCCCCCCS(=O)(=O)N/N=C/c1cccc([N+](=O)[O-])c1 | n | n | n | n | n | n | n | n
CN(C)c1ccc(Sc2ccc3nc(N)nc(N)c3c2)cc1 | 76 | n | n | n | n | x | n | n
COc1ccc(C(=O)Nn2c(SCC(=O)NCc3ccco3)nc3ccccc3c2=O)cc1 | n | n | n | n | n | n | x | x
Cc1nc2ccccc2c2oc(C(=O)NCc3ccc4c(c3)OCO4)cc12 | n | x | n | n | n | n | n | n
COc1ccc(C2/C(=C(/O)c3ccc4c(c3)CC(C)O4)C(=O)C(=O)N2CCCN2CCOCC2)cc1 (stereo unspecified) | n | n | n | n | n | n | x | x
Oc1ccccc1N=Cc1ccc[nH]1 | n | n | n | n | n | n | n | n
COCCCN=C1NN=C(c2cc(C)n(Cc3ccccc3Cl)c2C)CS1 | n | n | n | n | n | n | x | x
Cc1ccc(C(=O)N2CCN(c3ncccn3)CC2)cc1 | n | n | n | n | n | x | x | x
CC(=O)c1cccc(NC(=O)CC2S/C(=N/N=C3CCCCCC3)NC2=O)c1 (stereo unspecified) | n | n | n | n | n | n | x | x
COC(=O)[C@]12CCCCC=C1N(Cc1ccc3c(c1)OCO3)C(=O)[C@H](CC(=O)NCCC(C)C)C2 | x | n | x | n | x | x | x | x
C[C@@H]1CN([C@H](C)CO)C(=O)CCCn2nncc2CO[C@@H]1CN(C)S(=O)(=O)c1ccccc1F | n | n | n | n | n | x | x | x
Oc1ccc(C[C@@H]2CNCCN2CCCCC2CCCCC2)cc1 | n | n | n | n | n | n | x | x
Cc1ccc(S(=O)(=O)N2[C@@H](c3ccc(Cl)c(Cl)c3)C(C(=O)O)=C[C@H]2CC2CCCC2)cc1 | 88 | n | n | n | n | x | 82 | n
Cc1ccc(/C=C2/CNC/C(=C/c3ccc(C)cc3)C2=O)cc1 | n | n | n | n | n | x | n | n
COC(C(=O)NC1CCCCCCC1)c1ccccc1 (stereo unspecified) | n | n | n | n | n | n | x | x
SMILES | NR2E3 ag-1 | GalR3 antag | NadD inh | MsrA inhibitor | bovine MsrA act | NR2E3 ag-2 | NR2E3 ag confirm | VP16 counter
O=c1cc(-c2ccccc2)oc2cc(OCc3ccccc3)cc(O)c12 | n | n | n | n | n | n | x | x
C/C(=N\Nc1cccc([N+](=O)[O-])c1)c1cc2ccccc2o1 | n | n | n | n | n | n | x | x
COCCSc1nnc(NC(=O)c2cc(C(=O)OC)cc([N+](=O)[O-])c2)s1 | n | n | n | n | n | n | x | x
O=C(NCc1cccnc1)/C(=C\c1ccc(-c2ccc(Cl)c(Cl)c2)o1)S(=O)(=O)c1ccccc1 | 92 | n | n | n | n | n | 99 | n
COc1ccc(OC)c(NC(=O)CSc2sc3c(O)cc(=O)[nH]c3c2C#N)c1 | n | n | n | n | n | n | x | x
C=CCn1c(SCC(=O)Nc2cc(C)nn2-c2ccccc2)nnc1C1CCCCC1 | n | n | n | n | n | n | x | x
O=[N+]([O-])c1cc(/C=N/O)ccc1N1CCCC1 | n | n | n | n | n | n | x | x
O=C(c1ccc(C(F)(F)F)cc1)C1CCCN(C(=O)CCN2CCCO2)C1 (stereo unspecified) | n | n | n | n | n | n | x | x
Cc1ccc(F)cc1CNC(=O)c1cc(COc2ccc3ncccc3c2)on1 | 79 | n | n | n | n | n | 96 | 86
COc1ccccc1CNS(=O)(=O)c1ccc(-c2cnc(C3CC3)o2)cc1 | n | n | n | n | n | n | n | n
COc1ccccc1CNC(=O)c1ccccc1SCC(=O)NCc1ccco1 | n | n | n | n | n | x | x | x
C=CCNc1nc(-c2cccs2)c(CC(=O)O)s1 | n | n | n | n | n | n | x | x
Cc1ccc(C(=O)Nc2sc(C)c(-c3ccccc3)c2C(N)=O)cc1[N+](=O)[O-] | n | n | n | n | n | n | n | n
Cc1cc(Nc2cccc(F)c2)nc(NCc2ccccc2)n1 | 83 | n | n | n | n | n | 92 | n
Cc1cc(C)nc(SCC(=O)Nc2ccc(N3CCOCC3)c(Cl)c2)n1 | 74 | n | n | n | n | n | 89 | 79
COc1cccc2oc3cc(C#CC4(O)CCCCC4)ccc3c(=O)c12 | n | n | n | n | n | n | x | x
C/C(=N\Nc1nc2ccccc2s1)c1ccc(Br)s1 | n | n | n | n | n | n | x | x
Cc1ccc(CN2[C@@H](CC3CCCCC3)COCCS2(=O)=O)cc1 | n | n | n | n | n | n | x | x
CC(=O)Nc1ccc(S(=O)(=O)NCCc2csc(-c3cccnc3)n2)cc1 | n | n | n | n | n | n | x | x
CCOC(=O)[C@]12CCC=C1N(CCC1=CCCCC1)C(=O)[C@H](CC(=O)NCCCN1CCCC1=O)C2 | n | n | n | n | n | x | x | x
O=C(Nc1nc(-c2cc3ccccc3o2)cs1)c1ccc(S(=O)(=O)N2CCCC2)cc1 | n | n | n | n | n | n | x | x
O=[N+]([O-])c1ccc(N2CCN(C(=S)NCc3ccc(Cl)cc3)CC2)cc1 | n | n | n | n | n | n | 91 | n
CC(C)N=C(N)N=C(N)Nc1ccc(Cl)cc1 | 89 | x | n | n | n | n | 88 | n
CC(Cl)=CCn1c(NCCc2ccccc2)nc2c1c(=O)n(C)c(=O)n2C | n | n | n | n | n | x | 91 | 71
CC(=O)Nc1ccc(SCC(=O)c2cc(C)n(-c3ccccc3F)c2C)cc1 | n | n | n | n | n | n | n | n
Cc1cc(Nc2ccccc2)nc(NCc2ccccc2)n1 | 88 | n | n | n | n | n | 96 | 81
N/C(=N\OC(=O)c1ccc(Cl)cc1[N+](=O)[O-])c1ccccn1 | n | n | n | n | n | n | x | x
